The text below walks through data of ChEMBL document CHEMBL1287658, “Reinvestigation of structure-activity relationship of methoxylated chalcones as antimalarials: synthesis and evaluation of 2,4,5-trimethoxy substituted patterns as lead candidates derived from abundantly available natural β-asarone” (Eur J Med Chem, 2010).

Each structure is given as a SMILES string. Activity calls are given as the source filed them. No cut-off for these calls is given here.

Series [1] has as its system Plasmodium falciparum. Put plainly: Antimalarial activity against chloroquine-sensitive Plasmodium falciparum 3D7 infected in human O+ erythrocytes after 72 hrs by SYBR Green-1 fluorescence based assay. In kind it is functional, organism-based. The following applies: 3D7, 72 h. Summed up:
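P. falciparum 3D7 kept in O+ human erythrocytes, 4% hematocrit, RPMI 1640 with Albumax, hypoxanthine and gentamicin, 37 °C under 5% O2/5% CO2/90% N2. Sorbitol-synchronized rings were plated at 2% hematocrit, 1% parasitemia with drug 0–10^-4 M (0.4% DMSO final), triplicate wells, 72 h. SYBR Green I read at ex 497/em 520 nm. IC50 by visual matching of 50% growth inhibition.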

The subject of series [2] is Plasmodium falciparum. Put plainly: Inhibition of Plasmodium falciparum-mediated human hemoglobin degradation at 100 uM. In kind it is functional, organism-based.
A short description of series [3]: Selectivity index, ratio of TC50 for human HeLa cells to IC50 for Plasmodium falciparum 3D7. It counts as toxicity, cell-based. Summed up:
(§1)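 Selectivity index was TC50 (24 h MTT in HeLa or L929) divided by IC50 against 3D7 (72 h SYBR Green I growth assay).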

Series [4] deals with L929. Nature of the series: Cytotoxicity against mouse L929 cells assessed as cell viability after 24 hrs by MTT assay. It counts as cell-based. The following applies: l929, 24 h. Summed up:
(§2)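 HeLa and L929 cells were grown in RPMI with 10% FBS, seeded at 10⁴ cells/well overnight, then exposed to drug for 24 h at 37 °C, 5% CO2. DMSO at 10% final was the positive control. MTT was added for 4 h, then formazan was dissolved in DMSO and read at 570 nm. TC50 was taken from dose-response curves.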
In general terms: Tetrazolium assays rely on reduction of a dye to a coloured formazan, in cell work by metabolically active cells.

Series [5] is described as follows: Selectivity index, ratio of TC50 for mice (Mus musculus) L929 cells to IC50 for Plasmodium falciparum 3D7. It counts as toxicity, cell-based. The essentials: as §1
The subject of series [6] is Plasmodium falciparum. Put plainly: Antimalarial activity against chloroquine-resistant Plasmodium falciparum Dd2 infected in human O+ erythrocytes after 72 hrs by SYBR Green-1 fluorescence based assay. It counts as functional, organism-based. The settings on record: Dd2, 72 h. Summed up:
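Ring-stage culture (5% sorbitol synchronised) plated at 2% hematocrit, 1% parasitemia in RPMI 1640 with 0.5% Albumax, hypoxanthine, gentamicin; 37 °C, 5% O2/5% CO2/90% N2. Compounds from DMSO stock, final 0.4% DMSO, 0 to 10^-4 M, triplicate wells. 72 h, then SYBR Green I fluorescence (ex 497/em 520 nm). IC50 by visual matching of 50% growth inhibition.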

Series [7] relates to Plasmodium falciparum. Put plainly: Resistance index, ratio of IC50 for Plasmodium falciparum Dd2 to IC50 for Plasmodium falciparum 3D7. In kind it is functional. The essentials: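 Ratio of IC50 against Dd2 to IC50 against 3D7. Both IC50s come from the same 72 h SYBR Green I assay: sorbitol-synchronised rings, 2% hematocrit, 1% parasitemia, 0 to 10^-4 M in triplicate, 0.4% final DMSO. Each IC50 taken by visual matching of 50% growth inhibition.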

In series [8] the test system is HeLa. Put plainly: Cytotoxicity against human HeLa cells assessed as cell viability after 24 hrs by MTT assay. It counts as cell-based. The essentials:
as §2

Broadly, the IC50 is the concentration needed to halve the response being measured. Read a low IC50 as higher potency. In series [1], `COc1cc(OC)c(OC)cc1/C=C/C(=O)c1ccc(C#N)cc1` returned a half-inhibitory concentration (IC50) of more than 100 µM. Moreover, in series [2], the inhibition result was “inactive”.
Turning to `COc1cc(OC)c(OC)cc1/C=C/C(=O)c1ccc(Cl)c(Cl)c1`, in series [1], the concentration for half-maximal inhibition (IC50) is more than 20 µM. The inhibition result in series [2] was “inactive”.
For the compound `COc1cc(OC)c(/C=C/C(=O)c2ccc(Cl)cc2)c(OC)c1`, the half-inhibitory concentration (IC50) in series [1] was determined as 8 µM. Moreover, the inhibition result in series [2] was “inactive”.
The corresponding values for `COc1cc(OC)c(OC)cc1/C=C/C(=O)c1ccc(OC)c(OC)c1OC` are 7.8 µM and “inactive”.
For the compound `COc1cc(OC)c(OC)cc1/C=C/C(=O)c1ccc([N+](=O)[O-])cc1`, the 50% inhibitory concentration (IC50) in series [1] is more than 200 µM. In addition, the inhibition result in series [2] is “inactive”.
`COc1ccc(/C=C/C(=O)c2ccc(Cl)cc2)cc1`: in series [1], the IC50 came out at 28.8 µM. The inhibition result in series [2] was “inactive”.
Regarding `COc1cc(OC)c(OC)cc1/C=C/C=C/C(=O)c1ccc(Br)cc1`, the IC50 in series [1] came to 12.2 µM. Further, in series [2], the inhibition entry was “inactive”.
On to `O=C(/C=C/c1ccco1)c1ccc([N+](=O)[O-])cc1`, for which the concentration for half-maximal inhibition (IC50) in series [1] is more than 200 µM. The inhibition result in series [2] was “inactive”.
For `COc1cc(OC)c(OC)cc1/C=C/C(=O)/C=C/c1ccc(Br)cc1` the same measures were 18 µM and “inactive”.
In the case of `COc1ccc(C(=O)/C=C/c2cc(OC)c(OC)cc2OC)cc1`, the midpoint of inhibition in series [1], the IC50, lay at 11.5 µM. In addition, in series [2], the inhibition result was “inactive”.
In turn, `O=C(/C=C/c1ccc(Cl)cc1)c1ccc(O)cc1` displayed a half-maximal inhibitory concentration (IC50) in series [1] of 30 µM. Moreover, the inhibition result in series [2] is “inactive”.
On to `COc1cc(OC)c(OC)cc1/C=C/C(=O)c1ccc(I)cc1`, for which the figures for the selectivity ratio in series [3] and in series [5] were 50 and more than 50, respectively. In addition, the IC50 in series [1] is 2 µM; in series [6], 7.5 µM. The Activity result in series [4] and in series [8] was “Non-toxic” each time. Besides, the inhibition entry in series [2] is “inactive”. In series [7], the “Ratio IC50” value was 3.7.
As to `COc1cc(/C=C/C(=O)c2ccc(Cl)cc2)cc(OC)c1OC`, the results for the selectivity ratio in series [3] and in series [5] were 3 and 2.8, respectively. For the same compound, the values for the concentration for half-maximal inhibition (IC50) in series [1] and in series [6] were 4.6 µM and 11.5 µM, respectively. For the same compound, the inhibition entry in series [2] is “inactive”. Moreover, in series [7], the “Ratio IC50” value came to 2.5.
Take `C=CCOc1ccc(C(=O)/C=C/c2ccc(Cl)cc2)cc1`: in series [1], the half-inhibitory concentration (IC50) worked out at 75 µM. Moreover, the inhibition entry in series [2] is “inactive”.
Consider `O=C(/C=C/c1cccs1)c1ccc([N+](=O)[O-])cc1`, for which the half-inhibitory concentration (IC50) in series [1] stood at 170 µM. The inhibition entry in series [2] is “inactive”.
As to `COc1ccc(/C=C/C(=O)c2ccc(Cl)cc2)c(OC)c1`, the selectivity ratio in series [3] was more than 16.6; in series [5], 14.6. In addition, the results for the IC50 in series [1] and in series [6] were 6 µM and 6.8 µM, respectively. Besides, the inhibition entry in series [2] is “inactive”. Also, in series [7], the “Ratio IC50” value was found to be 1.1.
In series [1], `COc1ccc(/C=C/C(C)=O)c(OC)c1` gave an IC50 of 48.5 µM. Also, in series [2], the inhibition result was “inactive”.
`C=CCn1cc(C(CC(=O)c2ccc(Cl)cc2)c2cc(OC)c(OC)cc2OC)c2ccccc21` (centres undefined) displayed a half-inhibitory concentration (IC50) in series [1] of 8.4 µM. Besides, in series [2], the inhibition result was “inactive”.
The compound `C=CCn1cc(/C(=C\C(=O)c2ccc(Br)cc2)c2cc(OC)c(OC)cc2OC)c2ccccc21` yielded a half-inhibitory concentration (IC50) in series [1] of 17.5 µM. Further, the inhibition result in series [2] is “inactive”.
For `COc1cc(OC)c(OC)cc1CCC(O)c1ccc(Cl)cc1` (centres undefined), the midpoint of inhibition in series [1], the IC50, lay at 50 µM. Further, the inhibition result in series [2] was “inactive”.
In series [1], `COc1cc(OC)c(OC)cc1CCC(=O)c1ccc(Cl)cc1` displayed an IC50 of 64 µM. Moreover, the inhibition result in series [2] is “inactive”.
`C=CC(C)(C)c1cc(/C=C/C(=O)c2ccc(O)cc2)c(OC)cc1O` [LICOAGROCHACONE A] yielded an IC50 in series [1] of 4.1 µM. Also, the inhibition entry in series [2] is “inactive”.
In the case of `COc1ccc(C(=O)/C=C/c2ccc(Cl)cc2)cc1`, the midpoint of inhibition in series [1], the IC50, lay at 88 µM. Moreover, the inhibition entry in series [2] was “inactive”.
In the case of `O=C(/C=C/c1ccc(Cl)cc1)c1ccc(Cl)cc1` [4',4-DICHLOROCHALCONE], the half-inhibitory concentration (IC50) in series [1] was found to be 65 µM. Besides, the inhibition result in series [2] was “inactive”.
Consider `COc1cc(OC)c(C(CC(=O)c2ccc(Cl)cc2)c2c[nH]c3ccccc23)cc1OC` (centres undefined), for which, in series [1], the IC50 is 8.6 µM. Moreover, the inhibition result in series [2] was “inactive”.
In the case of `COc1cc(OC)c(OC)cc1/C=C/C(=O)c1ccc(Br)cc1`, the selectivity ratio stood at 31.7 in series [3] and 55.6 in series [5]. The concentration for half-maximal inhibition (IC50) in series [1] was found to be 1.8 µM; in series [6] it was 5 µM. In addition, the Activity entry in series [4] and in series [8] was “Non-toxic” in each case. Moreover, the inhibition entry in series [2] was “inactive”. Also, the “Ratio IC50” value in series [7] is recorded as 2.8.
With `O=C(/C=C/c1ccc(Cl)cc1)c1ccc([N+](=O)[O-])cc1`, in series [1], the half-inhibitory concentration (IC50) came out at 78 µM. In addition, in series [2], the inhibition result is “inactive”.
As for `COc1cc(OC)c(OC)cc1/C=C/C(=O)c1ccc(Cl)cc1`, the selectivity ratio in series [3] came out at 9; in series [5], 8.3. For the same compound, the IC50 in series [1] stood at 4 µM; in series [6] it was 6.9 µM. Besides, the inhibition result in series [2] is “inactive”. Moreover, the “Ratio IC50” value in series [7] stood at 1.7.
As for `CCN(CC)CCCC(C)Nc1ccnc2cc(Cl)ccc12` (centres undefined), the inhibition entry in series [2] is “inactive”.
Turning to `O=C(/C=C/c1ccc(Cl)cc1)c1ccc(Br)cc1`, the 50% inhibitory concentration (IC50) in series [1] is 50 µM. Further, the inhibition entry in series [2] is “inactive”.
The compound `COc1ccc(C(=O)/C=C/c2ccc(Cl)c(Cl)c2)cc1` yielded a concentration for half-maximal inhibition (IC50) in series [1] of more than 200 µM. Also, in series [2], the inhibition entry was “inactive”.
Consider `COc1cc(OC)c(OC)cc1/C=C/C(=O)c1ccc(-c2ccc(Br)cc2)cc1`, for which the IC50 in series [1] worked out at 47 µM. In addition, the inhibition result in series [2] is “inactive”.
In series [1], `O=C(/C=C/c1ccc(Cl)cc1)c1ccc2c(c1)OCO2` came in with an IC50 of 97.9 µM. Moreover, the inhibition result in series [2] was “inactive”.
